Source: PubChem (Johns Hopkins Ion Channel Center)
KCNQ1 act – potentiators or activators of human KCNQ1 potassium channel; P51787; CHO-K1 KCNQ1, thallium flux FluxOR fluorescence; active compounds read high; B-score at 10 µM; 310,000 tested, 0.35% active; AID 2648;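 active = fluorescence ratio B-score, a plate-corrected score, at least three library SD, with initial intensity B-score within 5 SD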
Target sequence (P51787 whole entry, looked up): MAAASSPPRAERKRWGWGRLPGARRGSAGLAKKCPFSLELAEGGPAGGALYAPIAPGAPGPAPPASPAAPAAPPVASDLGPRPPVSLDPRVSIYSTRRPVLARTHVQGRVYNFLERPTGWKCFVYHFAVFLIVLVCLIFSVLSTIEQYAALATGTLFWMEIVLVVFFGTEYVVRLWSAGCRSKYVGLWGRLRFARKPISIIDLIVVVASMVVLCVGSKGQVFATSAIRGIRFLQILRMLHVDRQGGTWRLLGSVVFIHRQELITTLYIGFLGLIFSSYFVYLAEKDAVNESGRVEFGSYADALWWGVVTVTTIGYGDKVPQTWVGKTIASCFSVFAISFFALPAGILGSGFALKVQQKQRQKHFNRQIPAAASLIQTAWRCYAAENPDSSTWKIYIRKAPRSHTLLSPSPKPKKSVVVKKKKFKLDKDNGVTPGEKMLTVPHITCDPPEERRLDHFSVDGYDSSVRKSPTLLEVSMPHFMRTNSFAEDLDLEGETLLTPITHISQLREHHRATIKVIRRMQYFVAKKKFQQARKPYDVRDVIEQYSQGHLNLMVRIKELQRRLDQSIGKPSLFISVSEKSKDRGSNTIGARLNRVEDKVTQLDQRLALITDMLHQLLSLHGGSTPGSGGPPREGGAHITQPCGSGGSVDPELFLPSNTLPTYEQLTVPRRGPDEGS
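Schedule – 37 °C overnight plating, 90-min dark dye load, 20-min compound pretreatment · System – stable KCNQ1 CHO-K1 line · Probe or stimulus – thallium- and potassium-containing depolarizing buffer · Measured by – kinetic FluxOR fluorescence, 10 s baseline plus 110 s post-stimulus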
KCNK3 block – human KCNK3 channel inhibition, primary screen; B-score at 10 µM; CHO-KCNK3 thallium flux, FluxOR fluorescence; active compounds read low; 340,000 tested, 0.84% active; O14649;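 active = B-score under library mean minus 4 SD, starting fluorescence ratio at most library mean plus 5 SD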;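 also: more negative B-score means stronger inhibition of thallium flux through KCNK3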
KCNQ1 block – blocks the human KCNQ1 potassium channel. P51787. 310,000 tested, 1.3% active. CHO-K1 KCNQ1, FluxOR thallium flux fluorescence; active compounds read high. B-score at 10 µM;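 active = compounds whose thallium flux B-score, printed positive for inhibition, exceeds three library SD while starting fluorescence stays within three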;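 also: channel opened by potassium depolarization with thallium stimulus after 20 min compound exposure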
KCNK9 inh – inhibitors of human KCNK9 two-pore domain potassium channel; Q9NPC2; HEK293 KCNK9, FluxOR thallium flux fluorescence; active compounds read low; B-score at 10 µM; 310,000 tested, 1.2% active; AID 488922;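 active = ratio B-score over 3 SD below the library mean, with starting fluorescence within 5 SD of its mean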;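 also: negative B-score means less thallium flux so channel inhibition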
hERG rescue – hERG (human) protection from proarrhythmic block. activation (rescue from dofetilide block), less the hit threshold, % at 10 µM. AID 1511. CHO-hERG, FluxOR thallium flux, dofetilide IC70 present. 310,000 tested, 0.51% active;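 active = activation above the mean of controls blocked by dofetilide plus 5 SD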;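 also: thallium influx through hERG after potassium depolarization seen as dye fluorescence rise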
The depositor's hits bear a star; i = inactive; · = no result shown. Compounds with a hit are over-represented: about 3.1% of the library has one in this group of screens.

SMILES | KCNQ1 act | KCNK3 block | KCNQ1 block | KCNK9 inh | hERG rescue
Cc1ccc(C)c(N2N=C(C(=O)OCc3nnc(-c4cccs4)o3)CCC2=O)c1 | · | i | · | · | ·
O=C(Nc1ccc(Nc2ccncc2)cc1)c1ccc(Nc2ccnc3ccc([N+](=O)[O-])cc23)cc1[N+](=O)[O-] | i | i | i | i | 13*
O=C(/C=C/c1ccccc1)CC(=O)c1ccccc1 | · | i | · | · | ·
Cc1ccc(S(=O)(=O)c2c(N)n(NC(=O)c3ccccc3C)c3nc4ccccc4nc23)cc1 | i | -8.8* | i | i | -17
O=C(c1ccccc1)C(Nc1ccccn1)c1ccccc1 (stereo unspecified) | i | i | i | -7* | -13
Cc1cc(/C=C(/C#N)c2nc3ccccc3[nH]2)c(C)n1-c1cccc([N+](=O)[O-])c1 | i | i | 8* | i | -6
COc1ccc(C(=S)N2CCOCC2)cc1OC(=O)c1ccc([N+](=O)[O-])cc1 | i | i | i | i | -4
c1ccc(-c2noc(CN3CCN(C(c4ccccc4)c4ccccc4)CC3)n2)cc1 | i | i | i | -7.2* | -12
Cc1noc(C)c1COc1ccc(C(=O)NCC(c2c(F)cccc2Cl)N(C)C)cc1 (stereo unspecified) | · | i | · | · | ·
O=C(CSc1nc2ccccc2s1)N1N=C(c2cccs2)CC1c1ccc(F)cc1 (stereo unspecified) | i | i | i | -6.9* | -10
CCOC(=O)CSc1nc(C(C)C)nc2sc(C)c(C)c12 | i | i | i | i | -8
COCCN(CCOC)C(=O)C1CCCN(S(=O)(=O)c2ccc(NC(=O)OC)cc2)C1 (stereo unspecified) | i | i | i | i | -10
CCNC(=O)CC1C(=O)N(c2ccc(C)cc2)C(=O)N1CCOC (stereo unspecified) | i | i | i | i | 0
CCN(CC)C1=CC(=[N+]2CCCC2)CC(C)(C)C1 | i | i | i | i | -10
Cc1occc1-c1nnc(SCC(=O)Nc2c(F)cccc2F)n1C | i | i | i | i | -2
O=C(CCNc1ccc(Cl)c(C(F)(F)F)c1)c1ccco1 | i | i | i | -7.3* | -12
CCCCOC(=O)c1ccc(NC(=S)NC(=O)c2ccco2)cc1 | 11* | i | i | i | 0
CCC(=O)Nc1nc2ccc([N+](=O)[O-])cc2s1 | i | i | i | i | -14
COC(=O)[C@@]1(C)[C@H]2C(=O)N(Cc3ccccc3)C(=O)[C@H]2[C@H]2CN=C(SCc3ccc(C)cc3)N21 | · | i | · | · | ·
CCCCCn1c(=S)[nH]c2ncccc2c1=O | 20* | i | i | i | 12*
CCOC(=O)C1CCCN(C(=O)c2ccc(Cn3c(=S)[nH]c4cc(C(=O)OC)ccc4c3=O)cc2)C1 (stereo unspecified) | i | i | i | i | 6.6*
CC(C)Oc1ccc(C(=O)Nc2cc(S(=O)(=O)N3CCOCC3)ccc2N2CCOCC2)cc1 | · | i | · | · | ·
CCOc1ccc(/C=C2\SC(=S)N(C(C(=O)O)c3ccccc3)C2=O)cc1OC (stereo unspecified) | i | i | i | i | -19
COCCn1c(-c2ccc(Cl)cc2)cnc1SCC(=O)NCc1cccs1 | · | i | · | · | ·
Cc1ccc(C)c(NC(=S)NNC(=O)c2csc3c2CCCC3)c1 | 11* | i | i | i | -5
SMILES | KCNQ1 act | KCNK3 block | KCNQ1 block | KCNK9 inh | hERG rescue
O=C1c2ccccc2C2(c3ccccc3)NCCCN12 (stereo unspecified) | i | i | i | i | -16
Oc1ccccc1/C=N/NC(=S)NC1CC2CC1C1C=CCC21 (stereo unspecified) | i | i | i | i | -11
Cc1ccc(S(=O)(=O)N2CCOCC2)cc1NC(=O)COC(=O)CNC(=O)c1ccc(C(C)(C)C)cc1 | i | i | i | i | -9
Cc1nc2ccc([N+](=O)[O-])cc2[nH]1 | i | i | i | i | -13
COC(=O)c1cnn(-c2ccc(F)cc2F)c1/C=N/NC(=S)NC(C)(C)C | i | i | i | -7* | -4
O=C(N1CCCC1)C12CC3CC(CC(Cl)(C3)C1)C2 | i | i | i | i | -2
CC(Sc1ccsc1[N+](=O)[O-])C(=O)NCc1ccco1 (stereo unspecified) | i | i | i | -7.7* | -1
COc1ccc(C2C(Oc3ccccc3)C(=O)N2c2ccc(C)c(C)c2)cc1OC (stereo unspecified) | i | i | i | -6.9* | -3
CCNC(=S)N/N=C1\C(=O)c2cccc3cccc1c23 | 9* | i | i | i | 7.9*
CCC(C)Nc1nc(N)c([N+](=O)[O-])c(Nc2ccccc2OC)n1 (stereo unspecified) | i | i | i | -7.9* | -5
CC1(C(=O)CSc2ncn[nH]2)CCC(=O)O1 (stereo unspecified) | i | · | i | i | 5.0*
CCN(CC)c1nc(N)c2c(N)nc3c(c2c1C#N)CC(c1ccccc1)O3 (stereo unspecified) | i | i | i | i | -10
CCc1nnc(NC(=O)c2cccc(C(=O)Nc3nnc(CC)s3)n2)s1 | i | i | i | i | 4.9*
O=C(CNc1cccc(C(F)(F)F)c1)Nc1cccc(S(=O)(=O)N2CCCC2)c1 | · | -9.3* | · | · | ·
COc1ccc(CCn2c(C)cc(C(=O)CN3C(=O)C(=O)N(C4CCCC4)C3=O)c2C)cc1OC | · | i | · | · | ·
Cc1ccc(C)c(Cc2c(C)nc3c(C(=O)NCc4ccc5c(c4)OCO5)cnn3c2C)c1 | i | · | i | -7.8* | -10
Cc1nn(-c2ccc(C(=O)NCC(c3ccco3)N3CCCC3)cc2)c(C)c1Cl (stereo unspecified) | · | i | · | · | ·
O=C(Cn1nnc2ccccc21)N/N=C\C=C\c1ccccc1 | i | i | i | i | 6.7*
O=C(CCc1nc2ccccc2c(=O)[nH]1)Nc1cc(C(F)(F)F)ccc1N1CCCC1 | · | i | · | · | ·
O=C(Nc1ccc([N+](=O)[O-])cn1)c1cc(-c2cccc(Cl)c2)nc2ccccc12 | i | i | i | -7.1* | -27
CCN(CC)S(=O)(=O)c1ccc(C(=O)/C=C/c2ccc(-c3ccc([N+](=O)[O-])cc3)o2)cc1 | i | -9.3* | i | i | -14
CCOC(=O)C1=C(C)N(c2ccccc2)C(=O)/C1=C\c1ccc(O)c(OC)c1 | i | i | i | -6.8* | -5
O=c1c2cccnc2[nH]c(=S)n1CCC1=CCCCC1 | 27* | i | i | i | 31*
CCCCCC(=O)Nc1nc(C)c(-c2csc(Nc3cc(OC)ccc3OC)n2)s1 | i | i | i | -7.3* | -10
Cc1ccc(S(=O)(=O)c2c(C)nn(C(C)(C)C)c2OC(=O)c2cccs2)cc1 | i | i | 6* | i | -4
c1ccc(CN2CCC3CC2c2cc(N4CCOCC4)ccc23)cc1 (stereo unspecified) | · | i | · | · | ·
Cc1ccc(/C=C/C(=O)N2CCCC(C)C2)cc1 (stereo unspecified) | i | i | i | i | -15
